In ChEMBL document CHEMBL1149534, “3-Arylamino-2H-1,2,4-benzothiadiazin-5-ol 1,1-dioxides as novel and selective CXCR2 antagonists” (Bioorg Med Chem Lett, 2007):
Converted amounts (≈) assume the structure as drawn.

What was measured:
[1] = target: T1, C-X-C chemokine receptor type 2 (Homo sapiens, UniProt P25025); assay: Displacement of human recombinant [125I]IL8 from CXCR2 receptor expressed in CHO cells; format: cell-based
T1 sequence (P25025 whole entry): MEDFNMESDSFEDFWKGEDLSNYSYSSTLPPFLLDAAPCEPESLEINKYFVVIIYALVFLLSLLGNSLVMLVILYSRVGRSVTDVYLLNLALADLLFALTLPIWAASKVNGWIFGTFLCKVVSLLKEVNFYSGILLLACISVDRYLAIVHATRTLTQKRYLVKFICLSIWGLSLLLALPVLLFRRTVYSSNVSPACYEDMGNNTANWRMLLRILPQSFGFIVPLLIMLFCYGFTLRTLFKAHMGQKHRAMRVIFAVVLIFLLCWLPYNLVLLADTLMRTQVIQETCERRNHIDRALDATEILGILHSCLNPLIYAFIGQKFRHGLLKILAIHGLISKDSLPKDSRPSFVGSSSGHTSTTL
Procedure, shortened: (§1)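 Membranes from CHO cells expressing CXCR1 or CXCR2, with ~0.25 nM human recombinant [125I]-IL-8 as radioligand, run in 96-well format. Values are the mean of three individual experiments.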

[2] = target: T1, C-X-C chemokine receptor type 2; assay: Antagonist activity at CXCR2 receptor expressed in CHOK1 cells assessed as human IL8-induced calcium mobilization by FLIPR; format: functional, cell-based, CHO-K1
Procedure, shortened: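 Cells grown 24 h, loaded with Fluo-4 AM calcium dye, then exposed to compound at […] for 10 min at 37 °C. Ca2+ mobilization read on FLIPR as percent of maximal IL-8 response. IC50 taken as concentration giving 50% inhibition of the maximal IL-8 response.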

[3] = target: T2, C-X-C chemokine receptor type 1 (Homo sapiens, UniProt P25024); assay: Displacement of human recombinant [125I]IL8 from CXCR1 receptor expressed in CHO cells; format: cell-based; procedure, shortened: as §1
T2 sequence (P25024 whole entry): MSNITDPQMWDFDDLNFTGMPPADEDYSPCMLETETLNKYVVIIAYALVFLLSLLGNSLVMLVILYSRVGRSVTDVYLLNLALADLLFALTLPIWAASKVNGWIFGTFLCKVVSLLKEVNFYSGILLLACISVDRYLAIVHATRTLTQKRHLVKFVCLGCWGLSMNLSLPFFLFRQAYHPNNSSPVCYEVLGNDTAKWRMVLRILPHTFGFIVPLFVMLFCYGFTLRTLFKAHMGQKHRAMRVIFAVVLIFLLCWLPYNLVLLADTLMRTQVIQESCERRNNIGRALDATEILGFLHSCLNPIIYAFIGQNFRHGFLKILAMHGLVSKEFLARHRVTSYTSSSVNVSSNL

[4] = Solubility in phosphate buffer at pH 7.4; format: physicochemical
Procedure, shortened: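 Aqueous solubility measured in 0.05 M phosphate buffer, pH 7.4, containing 2% DMSO. High-throughput HPLC-based read-out.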

[5] = target: Interleukin-8 receptors, CXCR1/CXCR2 (Homo sapiens) (UniProt P25025+P25024); assay: Ratio of IC50 for CXCR2 receptor to IC50 CXCR1 receptor; format: protein assay
Procedure, shortened: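 Selectivity ratio from radioligand-binding IC50s at CXCR2 and CXCR1, using CHO-cell membranes expressing each receptor. Binding results are the mean of three individual experiments.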

[6] = target: T3, Adrenergic receptor alpha-1 (Homo sapiens, UniProt P35348+P25100+P35368); assay: Inhibition of adrenergic A1 receptor; format: protein assay
P2Y purinoceptor 1 = P2Y purinoceptor 1 (Homo sapiens, UniProt P47900); assay: Inhibition of P2Y1 receptor
Chain of P2Y purinoceptor 1 (P47900 whole entry): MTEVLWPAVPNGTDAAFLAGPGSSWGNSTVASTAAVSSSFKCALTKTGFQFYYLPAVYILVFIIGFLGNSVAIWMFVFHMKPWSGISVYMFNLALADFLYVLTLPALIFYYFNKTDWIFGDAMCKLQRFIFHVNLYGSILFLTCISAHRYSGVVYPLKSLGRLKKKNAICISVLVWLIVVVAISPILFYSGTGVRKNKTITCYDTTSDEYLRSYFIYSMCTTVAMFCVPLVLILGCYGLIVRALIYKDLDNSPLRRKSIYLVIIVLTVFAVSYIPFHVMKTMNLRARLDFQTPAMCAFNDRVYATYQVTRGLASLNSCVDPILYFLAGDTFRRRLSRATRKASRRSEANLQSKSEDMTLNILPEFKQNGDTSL

[7] = target: Plasminogen activator inhibitor 1 (Homo sapiens, UniProt P05121); assay: Inhibition of PAI1
Chain of Plasminogen activator inhibitor 1 (P05121 whole entry): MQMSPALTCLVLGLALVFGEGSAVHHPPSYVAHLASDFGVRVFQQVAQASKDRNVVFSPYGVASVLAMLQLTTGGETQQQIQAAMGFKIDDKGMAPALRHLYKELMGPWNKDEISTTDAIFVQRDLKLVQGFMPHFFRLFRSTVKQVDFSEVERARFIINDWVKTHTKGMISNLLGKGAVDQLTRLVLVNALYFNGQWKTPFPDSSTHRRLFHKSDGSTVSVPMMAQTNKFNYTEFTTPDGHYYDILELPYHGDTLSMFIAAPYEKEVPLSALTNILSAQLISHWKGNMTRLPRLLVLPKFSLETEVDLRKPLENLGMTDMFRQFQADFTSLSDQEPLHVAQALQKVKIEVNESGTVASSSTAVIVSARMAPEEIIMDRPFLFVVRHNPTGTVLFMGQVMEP

[8] = target: Mitogen-activated protein kinase 14 (Homo sapiens, UniProt Q16539); assay: Inhibition of P38alpha
Chain of Mitogen-activated protein kinase 14 (Q16539 whole entry): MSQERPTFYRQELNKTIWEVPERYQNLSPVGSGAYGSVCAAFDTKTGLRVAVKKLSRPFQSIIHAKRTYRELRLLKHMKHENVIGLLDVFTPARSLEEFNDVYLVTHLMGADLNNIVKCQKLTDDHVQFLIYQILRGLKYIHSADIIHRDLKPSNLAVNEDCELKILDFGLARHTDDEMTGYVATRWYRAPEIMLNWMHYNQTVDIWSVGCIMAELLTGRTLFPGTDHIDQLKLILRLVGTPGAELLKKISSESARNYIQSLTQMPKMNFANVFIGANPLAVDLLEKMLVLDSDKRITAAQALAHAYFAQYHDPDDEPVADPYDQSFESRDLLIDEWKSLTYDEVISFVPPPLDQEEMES

Histamine H3 receptor = Histamine H3 receptor (Homo sapiens, UniProt Q9Y5N1); assay: Inhibition of histamine H3 receptor
[9] = target: 5-hydroxytryptamine receptor 1A (Homo sapiens, UniProt P08908); assay: Inhibition of 5HT1A receptor
[10] = target: 5-hydroxytryptamine receptor 1B (Homo sapiens, UniProt P28222); assay: Inhibition of 5HT1B receptor
Chain of 5-hydroxytryptamine receptor 1B (P28222 whole entry): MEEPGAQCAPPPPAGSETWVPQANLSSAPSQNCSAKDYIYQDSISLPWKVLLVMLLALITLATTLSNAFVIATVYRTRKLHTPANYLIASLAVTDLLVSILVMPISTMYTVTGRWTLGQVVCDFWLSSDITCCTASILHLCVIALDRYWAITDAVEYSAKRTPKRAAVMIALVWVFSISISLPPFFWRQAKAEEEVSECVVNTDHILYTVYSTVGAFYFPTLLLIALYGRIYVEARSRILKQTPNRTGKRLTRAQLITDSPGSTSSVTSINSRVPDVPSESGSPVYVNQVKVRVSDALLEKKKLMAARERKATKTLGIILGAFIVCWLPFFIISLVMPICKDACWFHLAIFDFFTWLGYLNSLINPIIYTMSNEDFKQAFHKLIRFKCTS

[11] = target: 5-hydroxytryptamine receptor 1D (Homo sapiens, UniProt P28221); assay: Inhibition of 5HT1D receptor
Chain of 5-hydroxytryptamine receptor 1D (P28221 whole entry): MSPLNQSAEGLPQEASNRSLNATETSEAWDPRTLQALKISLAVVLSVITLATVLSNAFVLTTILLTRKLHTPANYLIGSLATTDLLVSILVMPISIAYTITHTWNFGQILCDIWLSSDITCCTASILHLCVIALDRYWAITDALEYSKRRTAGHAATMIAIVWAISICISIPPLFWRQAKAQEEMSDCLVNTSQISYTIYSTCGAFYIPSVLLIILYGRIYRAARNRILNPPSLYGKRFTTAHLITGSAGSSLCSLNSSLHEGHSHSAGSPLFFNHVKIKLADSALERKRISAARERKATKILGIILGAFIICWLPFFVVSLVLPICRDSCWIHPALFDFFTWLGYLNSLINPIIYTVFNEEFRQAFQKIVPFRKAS

[12] = target: 5-hydroxytryptamine receptor 6 (Homo sapiens, UniProt P50406); assay: Inhibition of 5HT6 receptor
Chain of 5-hydroxytryptamine receptor 6 (P50406 whole entry): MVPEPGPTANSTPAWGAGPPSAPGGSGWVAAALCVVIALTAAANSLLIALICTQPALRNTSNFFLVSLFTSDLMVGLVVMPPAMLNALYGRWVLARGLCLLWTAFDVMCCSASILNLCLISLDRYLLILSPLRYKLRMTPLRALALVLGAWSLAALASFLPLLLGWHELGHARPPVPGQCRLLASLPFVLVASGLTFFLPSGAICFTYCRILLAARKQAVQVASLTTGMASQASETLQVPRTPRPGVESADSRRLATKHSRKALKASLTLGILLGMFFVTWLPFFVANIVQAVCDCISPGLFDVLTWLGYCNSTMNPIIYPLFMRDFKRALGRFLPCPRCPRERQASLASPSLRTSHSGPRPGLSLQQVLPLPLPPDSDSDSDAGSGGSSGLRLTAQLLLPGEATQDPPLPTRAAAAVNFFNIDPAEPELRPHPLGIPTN

[13] = target: 5-hydroxytryptamine receptor 7 (Homo sapiens, UniProt P34969); assay: Inhibition of 5HT7 receptor
[14] = target: T3, Adrenergic receptor alpha-1; assay: Inhibition of adrenergic alpha-1A receptor; format: protein assay
Histamine H1 receptor = Histamine H1 receptor (Homo sapiens, UniProt P35367); assay: Inhibition of histamine H1 receptor
[15] = target: Beta-1 adrenergic receptor (Homo sapiens, UniProt P08588); assay: Inhibition of adrenergic beta-1 receptor
D(2) dopamine receptor = D(2) dopamine receptor (Homo sapiens, UniProt P14416); assay: Inhibition of dopamine D2 receptor
Chain of D(2) dopamine receptor (P14416 whole entry): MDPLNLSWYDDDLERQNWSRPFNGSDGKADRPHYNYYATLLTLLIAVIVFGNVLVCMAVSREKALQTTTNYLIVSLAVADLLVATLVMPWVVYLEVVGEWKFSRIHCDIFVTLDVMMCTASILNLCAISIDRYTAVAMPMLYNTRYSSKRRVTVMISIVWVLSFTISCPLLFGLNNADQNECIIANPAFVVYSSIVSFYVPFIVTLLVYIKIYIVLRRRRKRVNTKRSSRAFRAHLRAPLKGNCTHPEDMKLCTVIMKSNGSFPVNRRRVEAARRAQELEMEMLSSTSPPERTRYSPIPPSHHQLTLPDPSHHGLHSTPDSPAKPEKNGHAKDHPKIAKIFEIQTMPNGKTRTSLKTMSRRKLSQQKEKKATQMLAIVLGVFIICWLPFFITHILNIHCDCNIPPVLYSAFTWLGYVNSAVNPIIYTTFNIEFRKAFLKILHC

D(3) dopamine receptor = D(3) dopamine receptor (Homo sapiens, UniProt P35462); assay: Inhibition of dopamine D3 receptor
Chain of D(3) dopamine receptor (P35462 whole entry): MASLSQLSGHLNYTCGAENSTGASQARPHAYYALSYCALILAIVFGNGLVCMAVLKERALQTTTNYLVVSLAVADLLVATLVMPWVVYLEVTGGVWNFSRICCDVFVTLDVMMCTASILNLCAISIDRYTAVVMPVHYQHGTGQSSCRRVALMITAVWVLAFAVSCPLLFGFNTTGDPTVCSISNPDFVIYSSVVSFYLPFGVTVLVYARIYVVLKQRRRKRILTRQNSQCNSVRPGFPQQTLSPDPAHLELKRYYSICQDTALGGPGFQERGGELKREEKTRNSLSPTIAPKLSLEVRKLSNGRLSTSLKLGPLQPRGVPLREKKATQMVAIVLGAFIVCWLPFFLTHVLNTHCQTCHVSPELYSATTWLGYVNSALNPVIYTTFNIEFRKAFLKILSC

[16] = target: 5-hydroxytryptamine receptor 4 (Homo sapiens, UniProt Q13639); assay: Inhibition of 5HT4A receptor
Chain of 5-hydroxytryptamine receptor 4 (Q13639 whole entry): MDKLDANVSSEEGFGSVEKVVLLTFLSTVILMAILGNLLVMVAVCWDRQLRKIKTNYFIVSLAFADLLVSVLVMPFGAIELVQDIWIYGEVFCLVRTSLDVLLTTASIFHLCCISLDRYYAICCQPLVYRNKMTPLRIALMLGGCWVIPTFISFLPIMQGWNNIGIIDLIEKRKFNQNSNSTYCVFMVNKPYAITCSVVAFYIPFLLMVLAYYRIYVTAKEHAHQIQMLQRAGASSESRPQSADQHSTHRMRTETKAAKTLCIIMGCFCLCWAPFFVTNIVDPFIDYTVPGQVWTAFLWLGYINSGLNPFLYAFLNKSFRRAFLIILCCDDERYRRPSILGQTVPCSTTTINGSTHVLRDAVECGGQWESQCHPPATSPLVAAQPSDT

[17] = target: 5-hydroxytryptamine receptor 2C (Homo sapiens, UniProt P28335); assay: Inhibition of 5HT2C receptor
[18] = target: Beta-2 adrenergic receptor (Homo sapiens, UniProt P07550); assay: Inhibition of adrenergic beta2 receptor
Adenosine receptor A2a = Adenosine receptor A2a (Homo sapiens, UniProt P29274); assay: Inhibition of adenosine A2a receptor
Cytochrome P450 1A2 = Cytochrome P450 1A2 (Homo sapiens, UniProt P05177); assay: Inhibition of human CYP1A2; format: ADME
Cytochrome P450 2C9 = Cytochrome P450 2C9 (Homo sapiens, UniProt P11712); assay: Inhibition of human CYP2C9
Cytochrome P450 2D6 = Cytochrome P450 2D6 (Homo sapiens, UniProt P10635); assay: Inhibition of human CYP2D6; format: ADME
Chain of Cytochrome P450 2D6 (P10635 whole entry): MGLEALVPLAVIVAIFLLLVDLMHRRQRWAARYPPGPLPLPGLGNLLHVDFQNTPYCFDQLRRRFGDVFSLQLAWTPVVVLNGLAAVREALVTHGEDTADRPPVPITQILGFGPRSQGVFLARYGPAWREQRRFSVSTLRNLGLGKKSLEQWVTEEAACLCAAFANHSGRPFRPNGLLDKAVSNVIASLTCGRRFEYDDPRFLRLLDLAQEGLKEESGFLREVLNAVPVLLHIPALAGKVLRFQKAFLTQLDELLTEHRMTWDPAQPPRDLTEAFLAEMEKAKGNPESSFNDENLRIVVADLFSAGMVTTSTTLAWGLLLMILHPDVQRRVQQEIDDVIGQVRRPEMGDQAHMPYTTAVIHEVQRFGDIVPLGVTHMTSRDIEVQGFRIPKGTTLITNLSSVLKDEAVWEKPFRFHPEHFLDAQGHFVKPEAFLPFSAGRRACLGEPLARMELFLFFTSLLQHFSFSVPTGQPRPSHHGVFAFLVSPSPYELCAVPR

Cytochrome P450 3A4 = Cytochrome P450 3A4 (Homo sapiens, UniProt P08684); assay: Inhibition of human CYP3A4; format: ADME
Chain of Cytochrome P450 3A4 (P08684 whole entry): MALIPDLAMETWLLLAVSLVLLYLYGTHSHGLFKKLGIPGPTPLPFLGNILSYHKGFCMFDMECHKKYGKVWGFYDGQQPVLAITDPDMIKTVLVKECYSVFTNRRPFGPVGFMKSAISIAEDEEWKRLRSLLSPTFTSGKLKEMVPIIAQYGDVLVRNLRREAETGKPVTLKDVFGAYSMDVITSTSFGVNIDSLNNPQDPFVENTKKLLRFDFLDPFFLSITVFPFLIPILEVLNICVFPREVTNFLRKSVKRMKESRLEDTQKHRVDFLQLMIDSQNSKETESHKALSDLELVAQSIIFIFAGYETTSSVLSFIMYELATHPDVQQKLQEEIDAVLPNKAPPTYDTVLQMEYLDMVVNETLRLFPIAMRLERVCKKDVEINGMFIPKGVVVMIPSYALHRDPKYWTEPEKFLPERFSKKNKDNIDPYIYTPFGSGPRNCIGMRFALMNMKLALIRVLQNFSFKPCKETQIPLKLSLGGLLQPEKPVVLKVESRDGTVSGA

[19] = Clearance in rat at 1.6 mg/kg, iv and […] mg/kg, po; format: ADME, organism-based; settings: in vivo
[20] = Half life in rat at 1.6 mg/kg, iv and 3.2 mg/kg, po; format: ADME, organism-based; settings: in vivo
[21] = Volume of distribution at steady state in rat at 1.6 mg/kg, iv and 3.2 mg/kg, po; format: ADME, organism-based; settings: in vivo, read-out: Vdss
[22] = Bioavailability in rat at 3.2 mg/kg, po; format: ADME, organism-based; settings: in vivo

## O=S1(=O)N=C(Nc2ccccc2N2CCOCC2)Nc2c(O)cc(Cl)cc21
[1]
  IC50: > 30 µM

## O=S1(=O)NC(Nc2c(F)cccc2Br)=Nc2c(O)cc(Cl)cc21
[1]
  IC50: 1.6 µM

## O=[N+]([O-])c1cc(O)c2c(c1)S(=O)(=O)N=C(Nc1ccccc1Br)N2
[1]
  IC50: 0.026 µM
[2]
  IC50: 0.6 µM
[3]
  IC50: 3.2 µM
[4]
  solubility: 233 µM (≈ 96.3 µg/mL)
[5]
  Ratio IC50: < 100

## O=S1(=O)NC(Nc2ccccc2-c2ccccc2)=Nc2c(O)cc(Cl)cc21
[1]
  IC50: 0.23 µM

## COc1ccccc1NC1=Nc2c(O)cc(Cl)cc2S(=O)(=O)N1
[1]
  IC50: 0.25 µM

## Cc1cc(O)c2c(c1)S(=O)(=O)N=C(Nc1ccccc1Br)N2
[1]
  IC50: 0.28 µM

## O=S1(=O)NC(Nc2ccc(Br)cc2)=Nc2c(O)cc(Cl)cc21
[1]
  IC50: 5.1 µM

## O=S1(=O)N=C(Nc2ccccc2F)Nc2c(O)cc(Cl)cc21
[1]
  IC50: 0.74 µM

## O=S1(=O)N=C(Nc2ccccc2Br)Nc2c(O)cc(Br)cc21
[1]
  IC50: 0.07 µM

## O=S1(=O)N=C(Nc2ccccc2Cl)Nc2c(O)cc(Cl)cc21
[1]
  IC50: 0.092 µM
[2]
  IC50: 0.52 µM
[3]
  IC50: 24 µM
[4]
  solubility: 68 µM (≈ 24.4 µg/mL)
[5]
  Ratio IC50: < 100

## O=S1(=O)N=C(Nc2ccccc2Cl)Nc2c(O)cccc21
[1]
  IC50: 5.2 µM

## CC(=O)c1ccccc1NC1=Nc2c(O)cc(Cl)cc2S(=O)(=O)N1
[1]
  IC50: 4.5 µM

## O=S1(=O)N=C(Nc2cc(F)ccc2Br)Nc2c(O)cc(Cl)cc21
[1]
  IC50: 3.9 µM

## O=S1(=O)N=C(Nc2ccccc2Oc2ccccc2)Nc2c(O)cc(Cl)cc21
[1]
  IC50: 0.054 µM
[2]
  IC50: 0.32 µM
[3]
  IC50: 20 µM
[4]
  solubility: < 1 µM
[5]
  Ratio IC50: < 100

## O=S1(=O)N=C(Nc2cccc(Br)c2)Nc2c(O)cc(Cl)cc21
[1]
  IC50: 6.1 µM

## O=S1(=O)N=C(Nc2cccc(F)c2Cl)Nc2c(O)cc(Cl)cc21
[5]
  Ratio IC50: < 100

## O=S1(=O)N=C(Nc2ccccc2Br)Nc2c(O)ccc(F)c21
[1]
  IC50: 3 µM

## O=S1(=O)N=C(Nc2ccc(F)cc2Br)Nc2c(O)cc(Cl)cc21
[1]
  IC50: 0.12 µM

## O=S1(=O)N=C(Nc2ccccc2)Nc2c(O)cc(Cl)cc21
[1]
  IC50: 2.4 µM

## O=S1(=O)NC(Nc2cccc(F)c2Cl)=Nc2c(O)cc(Cl)cc21
[1]
  IC50: 0.064 µM
[2]
  IC50: 0.46 µM
[3]
  IC50: 13 µM
[4]
  solubility: 160 µM (≈ 60.2 µg/mL)

## O=S1(=O)NC(NCc2ccccc2Cl)=Nc2c(O)cc(Cl)cc21
[1]
  IC50: > 30 µM

## O=[N+]([O-])c1cc(O)c2c(c1)S(=O)(=O)N=C(Nc1ccccc1Oc1ccccc1)N2
[6]
  IC50: > 25 µM
[1]
  IC50: 0.054 µM
[2]
  IC50: 0.49 µM
[3]
  IC50: 7.6 µM
[4]
  solubility: 2 µM (≈ 0.853 µg/mL)
[5]
  Ratio IC50: < 100
P2Y purinoceptor 1
  IC50: > 25 µM
[7]
  IC50: 7.9 µM
[8]
  IC50: 25 µM
Histamine H3 receptor
  IC50: > 3.2 µM
[9]
  IC50: > 3.2 µM
[10]
  IC50: > 3.2 µM
[11]
  IC50: > 3.2 µM
[12]
  IC50: > 7.9 µM
[13]
  IC50: 25 µM
[14]
  IC50: 1 µM
Histamine H1 receptor
  IC50: > 10 µM
[15]
  IC50: > 25 µM
D(2) dopamine receptor
  IC50: > 3.2 µM
D(3) dopamine receptor
  IC50: > 3.2 µM
[16]
  IC50: > 25 µM
[17]
  IC50: > 10 µM
[18]
  IC50: > 25 µM
Adenosine receptor A2a
  IC50: 25 µM

## O=S1(=O)NC(Nc2ccccc2Br)=Nc2c(O)cc(F)cc21
[1]
  IC50: 0.36 µM

## O=S1(=O)N=C(Nc2ccccc2Br)Nc2c(O)cc(Cl)cc21
[5]
  Ratio IC50: < 100

## O=[N+]([O-])c1cc(O)c2c(c1)S(=O)(=O)N=C(Nc1ccccc1Cl)N2
Cytochrome P450 1A2
  IC50: > 25 µM
Cytochrome P450 2C9
  IC50: 0.6 µM
Cytochrome P450 2D6
  IC50: > 25 µM
Cytochrome P450 3A4
  IC50: > 25 µM
[19]
  clearance: 23 mL/min/kg
[20]
  half-life: 2 h
[21]
  Vd: 0.53 L/kg
[22]
  bioavailability: 5%
[1]
  IC50: 0.081 µM
[2]
  IC50: 1.1 µM
[3]
  IC50: 12 µM
[4]
  solubility: 188 µM (≈ 69.3 µg/mL)
[5]
  Ratio IC50: < 100

## O=S1(=O)NC(Nc2ccccc2OC(F)(F)F)=Nc2c(O)cc(Cl)cc21
[1]
  IC50: 0.93 µM

## O=C(O)c1ccccc1NC1=Nc2c(O)cc(Cl)cc2S(=O)(=O)N1
[1]
  IC50: > 30 µM

## O=S1(=O)NC(NCc2ccccc2)=Nc2c(O)cc(Cl)cc21
[1]
  IC50: 8 µM

## O=S1(=O)NC(Nc2ccccc2Br)=Nc2c(O)cc(Cl)cc21
[1]
  IC50: 0.064 µM
[2]
  IC50: 0.4 µM
[3]
  IC50: 13 µM
[4]
  solubility: 31 µM (≈ 12.5 µg/mL)

## O=S1(=O)N=C(NC2CCCC2)Nc2c(O)cc(Cl)cc21
[1]
  IC50: 20 µM

## CC[C@@H](C)NC1=Nc2c(O)cc(Cl)cc2S(=O)(=O)N1
[1]
  IC50: 15 µM

## Cc1ccccc1NC1=NS(=O)(=O)c2cc(Cl)cc(O)c2N1
[1]
  IC50: 0.39 µM

## O=S1(=O)NC(Nc2ccccc2C(F)(F)F)=Nc2c(O)cc(Cl)cc21
[1]
  IC50: 0.83 µM

## O=S1(=O)N=C(Nc2ccccc2Br)Nc2c(O)ccc(Cl)c21
[1]
  IC50: 0.48 µM
